Reference: ChEMBL document CHEMBL3244011, “(Aryloxy)[p-(aryloxy)phenyl]- and (aryloxy)[p-(arylthio)phenyl]acetic acids and esters as hypolipidemic agents” (1979)

What was measured:
Format in all cases: functional
Set-up in all cases: scale not given: the % may be the effect or the level left
Rattus norvegicus [1] = test: Hypolipidemic activity in COBBS-CD rat assessed as reduction in serum sterol level at 0.1% administered with chow diet after 5 days relative to control
Procedure, shortened: (§1)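 Male COBBS-CD rats, four per treated group and eight per control group. The compound was mixed into ground rat chow at 0.1, 0.03 or 0.01% w/w (about 100, 30 and 10 mg/kg). Control chow received only the mixing solvent (methanol-chloroform 1:3 v/v). Food and water were ad libitum for 5 days, then rats were decapitated and blood collected. Serum sterols were measured by an automated method and expressed relative to controls; ± values are SD.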

Rattus norvegicus [2] = test: Hypolipidemic activity in COBBS-CD rat assessed as reduction in serum triglyceride level at 0.1% administered with chow diet after 5 days relative to control
Procedure, shortened: (§2)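 The compound was given in ground chow at 0.1, 0.03 or 0.01% w/w (about 100, 30 and 10 mg/kg) to male COBBS-CD rats (n=4; solvent-chow controls n=8) for 5 days ad libitum. Rats were killed by decapitation and blood collected. Serum triglycerides were assayed by an automated method and compared with controls; ± values are SD.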

Rattus norvegicus [3] = test: Hypolipidemic activity in COBBS-CD rat assessed as reduction in serum sterol level at 0.3% administered with chow diet after 5 days relative to control
Rattus norvegicus [4] = test: Hypolipidemic activity in COBBS-CD rat assessed as reduction in serum triglyceride level at 0.3% administered with chow diet after 5 days relative to control
Rattus norvegicus [5] = test: Hypolipidemic activity in COBBS-CD rat assessed as reduction in serum sterol level at 0.03% administered with chow diet after 5 days relative to control; procedure, shortened: as §1
Rattus norvegicus [6] = test: Hypolipidemic activity in COBBS-CD rat assessed as reduction in serum sterol level at 0.01% administered with chow diet after 5 days relative to control; procedure, shortened: as §1
Rattus norvegicus [7] = test: Hypolipidemic activity in COBBS-CD rat assessed as reduction in serum triglyceride level at 0.03% administered with chow diet after 5 days relative to control; procedure, shortened: as §2
Rattus norvegicus [8] = test: Hypolipidemic activity in COBBS-CD rat assessed as reduction in serum triglyceride level at 0.01% administered with chow diet after 5 days relative to control; procedure, shortened: as §2

CCOC(=O)C(C)(C)Oc1ccc(Cl)cc1 [CLOFIBRATE]
Activity (Rattus norvegicus [1]): 0%
Activity (Rattus norvegicus [2]): 30%
Activity (Rattus norvegicus [3]): 19%
Activity (Rattus norvegicus [4]): 58%

COC(=O)C(Oc1ccc(F)cc1)c1ccc(Oc2ccc(C#N)cc2)cc1 (centres undefined)
Activity (Rattus norvegicus [1]): 33%
Activity (Rattus norvegicus [5]): 19%
Activity (Rattus norvegicus [6]): 13%
Activity (Rattus norvegicus [2]): 60%
Activity (Rattus norvegicus [7]): 31%
Activity (Rattus norvegicus [8]): 38%

COC(=O)C(Oc1cc(C)c(Cl)c(C)c1)c1ccc(Oc2ccc(Cl)cc2)cc1 (centres undefined)
Activity (Rattus norvegicus [1]): 21%
Activity (Rattus norvegicus [5]): 22%
Activity (Rattus norvegicus [6]): 0%
Activity (Rattus norvegicus [2]): 66%
Activity (Rattus norvegicus [7]): 49%
Activity (Rattus norvegicus [8]): 33%

COC(=O)C(Oc1cccc(Cl)c1)c1ccc(Oc2ccc(Cl)cc2)cc1 (centres undefined)
Activity (Rattus norvegicus [1]): 19%
Activity (Rattus norvegicus [5]): 11%
Activity (Rattus norvegicus [6]): -3%
Activity (Rattus norvegicus [2]): 50%
Activity (Rattus norvegicus [7]): 22%
Activity (Rattus norvegicus [8]): 13%

COC(=O)C(Oc1cccc2c1CCC2)c1ccc(Oc2ccc(Cl)cc2)cc1 (centres undefined)
Activity (Rattus norvegicus [1]): 19%
Activity (Rattus norvegicus [5]): 10%
Activity (Rattus norvegicus [6]): 7%
Activity (Rattus norvegicus [2]): 17%
Activity (Rattus norvegicus [7]): -8%
Activity (Rattus norvegicus [8]): -39%

COC(=O)C(Oc1ccc2c(c1)CCCC2)c1ccc(Oc2ccc(Cl)cc2)cc1 (centres undefined)
Activity (Rattus norvegicus [1]): 42%
Activity (Rattus norvegicus [5]): 26%
Activity (Rattus norvegicus [6]): 24%
Activity (Rattus norvegicus [2]): 47%
Activity (Rattus norvegicus [7]): 35%
Activity (Rattus norvegicus [8]): 8%

COC(=O)C(Oc1ccc(C2CCCCC2)cc1)c1ccc(Oc2cccc(C(F)(F)F)c2)cc1 (centres undefined)
Activity (Rattus norvegicus [1]): 20%
Activity (Rattus norvegicus [5]): 18%
Activity (Rattus norvegicus [6]): 8%
Activity (Rattus norvegicus [2]): 59%
Activity (Rattus norvegicus [7]): 34%
Activity (Rattus norvegicus [8]): 40%

COC(=O)C(Oc1ccc(C(C)(C)C)cc1)c1ccc(Oc2cccc(C(F)(F)F)c2)cc1 (centres undefined)
Activity (Rattus norvegicus [1]): 26%
Activity (Rattus norvegicus [5]): 35%
Activity (Rattus norvegicus [6]): 12%
Activity (Rattus norvegicus [2]): 77%
Activity (Rattus norvegicus [7]): 70%
Activity (Rattus norvegicus [8]): 52%

COC(=O)C(Oc1ccc(C(C)(C)C)cc1)c1ccc(Oc2ccc(C#N)cc2)cc1 (centres undefined)
Activity (Rattus norvegicus [1]): 13%
Activity (Rattus norvegicus [5]): 13%
Activity (Rattus norvegicus [6]): 16%
Activity (Rattus norvegicus [2]): 59%
Activity (Rattus norvegicus [7]): 63%
Activity (Rattus norvegicus [8]): 69%

COC(=O)C(Oc1cccc(C(C)(C)C)c1)c1ccc(Oc2ccc(Cl)cc2)cc1 (centres undefined)
Activity (Rattus norvegicus [1]): 41%
Activity (Rattus norvegicus [5]): 20%
Activity (Rattus norvegicus [6]): 23%
Activity (Rattus norvegicus [2]): 63%
Activity (Rattus norvegicus [7]): 49%
Activity (Rattus norvegicus [8]): 41%

COC(=O)C(Oc1ccc(Cl)cc1)c1ccc(Oc2ccc(S(C)(=O)=O)cc2)cc1 (centres undefined)
Activity (Rattus norvegicus [1]): 15%
Activity (Rattus norvegicus [5]): -1%
Activity (Rattus norvegicus [6]): 8%
Activity (Rattus norvegicus [2]): 22%
Activity (Rattus norvegicus [7]): -11%
Activity (Rattus norvegicus [8]): 11%

COC(=O)C(Oc1ccc(Cl)c2c1CCCC2)c1ccc(Oc2ccc(Cl)cc2)cc1 (centres undefined)
Activity (Rattus norvegicus [1]): 25%
Activity (Rattus norvegicus [5]): 30%
Activity (Rattus norvegicus [6]): -1%
Activity (Rattus norvegicus [2]): 54%
Activity (Rattus norvegicus [7]): 28%
Activity (Rattus norvegicus [8]): 24%

COC(=O)C(Oc1ccc(Cl)cc1)c1ccc(Oc2cccc(C(F)(F)F)c2)cc1 (centres undefined)
Activity (Rattus norvegicus [1]): 32%
Activity (Rattus norvegicus [5]): 31%
Activity (Rattus norvegicus [6]): 8%
Activity (Rattus norvegicus [2]): 50%
Activity (Rattus norvegicus [7]): 47%
Activity (Rattus norvegicus [8]): 35%

COC(=O)C(Oc1ccc(F)cc1)c1ccc(Sc2ccc(Cl)cc2)cc1 (centres undefined)
Activity (Rattus norvegicus [1]): 22%
Activity (Rattus norvegicus [5]): 23%
Activity (Rattus norvegicus [6]): 21%
Activity (Rattus norvegicus [2]): 36%
Activity (Rattus norvegicus [7]): 18%
Activity (Rattus norvegicus [8]): 1%

COC(=O)C(Oc1ccc(C(F)(F)F)cc1)c1ccc(Oc2ccc(Cl)cc2)cc1 (centres undefined)
Activity (Rattus norvegicus [1]): 20%
Activity (Rattus norvegicus [5]): 28%
Activity (Rattus norvegicus [6]): 24%
Activity (Rattus norvegicus [2]): 53%
Activity (Rattus norvegicus [7]): 51%
Activity (Rattus norvegicus [8]): 60%

O=C(O)C(Oc1ccc(Oc2ccccc2)cc1)c1ccc(Oc2ccc(Cl)cc2)cc1 (centres undefined)
Activity (Rattus norvegicus [1]): 33%
Activity (Rattus norvegicus [5]): 21%
Activity (Rattus norvegicus [6]): 13%
Activity (Rattus norvegicus [2]): 54%
Activity (Rattus norvegicus [7]): 38%
Activity (Rattus norvegicus [8]): 53%

COC(=O)C(Oc1ccc(C(C)(C)C)cc1Cl)c1ccc(Oc2ccc(Cl)cc2)cc1 (centres undefined)
Activity (Rattus norvegicus [1]): 28%
Activity (Rattus norvegicus [5]): 29%
Activity (Rattus norvegicus [6]): 17%
Activity (Rattus norvegicus [2]): 64%
Activity (Rattus norvegicus [7]): 50%
Activity (Rattus norvegicus [8]): 25%

COC(=O)C(Oc1ccc(Cl)cc1)c1ccc(Oc2ccc(C(C)(C)C)cc2)cc1 (centres undefined)
Activity (Rattus norvegicus [1]): 7%
Activity (Rattus norvegicus [5]): 11%
Activity (Rattus norvegicus [6]): 17%
Activity (Rattus norvegicus [2]): 46%
Activity (Rattus norvegicus [7]): 30%
Activity (Rattus norvegicus [8]): 25%

COC(=O)C(Oc1ccc(Cl)c2cccnc12)c1ccc(Oc2ccc(Cl)cc2)cc1 (centres undefined)
Activity (Rattus norvegicus [1]): 5%
Activity (Rattus norvegicus [5]): 4%
Activity (Rattus norvegicus [6]): 4%
Activity (Rattus norvegicus [2]): 5%
Activity (Rattus norvegicus [7]): 4%
Activity (Rattus norvegicus [8]): -3%

COC(=O)C(Oc1ccc(OCc2ccccc2)cc1)c1ccc(Oc2ccc(Cl)cc2)cc1 (centres undefined)
Activity (Rattus norvegicus [1]): 30%
Activity (Rattus norvegicus [5]): 26%
Activity (Rattus norvegicus [6]): 13%
Activity (Rattus norvegicus [2]): 57%
Activity (Rattus norvegicus [7]): 37%
Activity (Rattus norvegicus [8]): 29%

O=C(O)C(Oc1ccc(F)cc1)c1ccc(Oc2ccc(Cl)cc2)cc1 (centres undefined)
Activity (Rattus norvegicus [1]): 29%
Activity (Rattus norvegicus [5]): 28%
Activity (Rattus norvegicus [6]): 41%
Activity (Rattus norvegicus [2]): 58%
Activity (Rattus norvegicus [7]): 48%
Activity (Rattus norvegicus [8]): 20%

COC(=O)C(Oc1cccc2c1CCCC2)c1ccc(Oc2ccc(Cl)cc2)cc1 (centres undefined)
Activity (Rattus norvegicus [1]): 23%
Activity (Rattus norvegicus [5]): 14%
Activity (Rattus norvegicus [6]): 1%
Activity (Rattus norvegicus [2]): 41%
Activity (Rattus norvegicus [7]): -1%
Activity (Rattus norvegicus [8]): -34%

COC(=O)C(Oc1ccc(C(C)(C)C)cc1)c1ccc(Oc2ccc(NC(C)=O)cc2)cc1 (centres undefined)
Activity (Rattus norvegicus [1]): 16%
Activity (Rattus norvegicus [5]): 18%
Activity (Rattus norvegicus [6]): 5%
Activity (Rattus norvegicus [2]): 55%
Activity (Rattus norvegicus [7]): 50%
Activity (Rattus norvegicus [8]): 44%

COC(=O)C(Oc1ccc(Cl)c(C)c1)c1ccc(Oc2ccc(Cl)cc2)cc1 (centres undefined)
Activity (Rattus norvegicus [1]): 39%
Activity (Rattus norvegicus [5]): 34%
Activity (Rattus norvegicus [6]): 34%
Activity (Rattus norvegicus [2]): 54%
Activity (Rattus norvegicus [7]): 39%
Activity (Rattus norvegicus [8]): 28%

COC(=O)C(Oc1ccc(C2CCCCC2)cc1)c1ccc(Oc2ccc(C(C)(C)C)cc2)cc1 (centres undefined)
Activity (Rattus norvegicus [1]): 33%
Activity (Rattus norvegicus [5]): 16%
Activity (Rattus norvegicus [6]): -5%
Activity (Rattus norvegicus [2]): 52%
Activity (Rattus norvegicus [7]): 49%
Activity (Rattus norvegicus [8]): 29%

COC(=O)C(Oc1ccc(Cl)cc1)c1ccc(Oc2ccccc2)cc1 (centres undefined)
Activity (Rattus norvegicus [1]): 13%
Activity (Rattus norvegicus [5]): 3%
Activity (Rattus norvegicus [6]): 19%
Activity (Rattus norvegicus [2]): 58%
Activity (Rattus norvegicus [7]): 56%
Activity (Rattus norvegicus [8]): 62%

COC(=O)C(Oc1ccccc1)c1ccc(Oc2ccccc2)cc1 (centres undefined)
Activity (Rattus norvegicus [1]): 21%
Activity (Rattus norvegicus [5]): 19%
Activity (Rattus norvegicus [6]): 10%
Activity (Rattus norvegicus [2]): 58%
Activity (Rattus norvegicus [7]): 49%
Activity (Rattus norvegicus [8]): 46%

COC(=O)C(Oc1ccc2c(c1)CCC2)c1ccc(Oc2ccc(Cl)cc2)cc1 (centres undefined)
Activity (Rattus norvegicus [1]): 25%
Activity (Rattus norvegicus [5]): 30%
Activity (Rattus norvegicus [6]): 26%
Activity (Rattus norvegicus [2]): 52%
Activity (Rattus norvegicus [7]): 51%
Activity (Rattus norvegicus [8]): 37%

COC(=O)C(Oc1ccc(Cl)cc1)(C(=O)OC)c1ccc(Oc2ccc(Cl)cc2)cc1
Activity (Rattus norvegicus [1]): 32%
Activity (Rattus norvegicus [5]): 25%
Activity (Rattus norvegicus [6]): 9%
Activity (Rattus norvegicus [2]): 63%
Activity (Rattus norvegicus [7]): 48%
Activity (Rattus norvegicus [8]): -2%

COC(=O)C(Oc1ccc(C(C)(C)C)cc1)c1ccc(Oc2ccc(Cl)c3ccccc23)cc1 (centres undefined)
Activity (Rattus norvegicus [1]): 23%
Activity (Rattus norvegicus [5]): 24%
Activity (Rattus norvegicus [6]): 16%
Activity (Rattus norvegicus [2]): 56%
Activity (Rattus norvegicus [7]): 39%
Activity (Rattus norvegicus [8]): 29%

COC(=O)C(Oc1ccc(Cl)cc1)c1ccc(Oc2ccc(C#N)cc2)cc1 (centres undefined)
Activity (Rattus norvegicus [1]): 16%
Activity (Rattus norvegicus [5]): 19%
Activity (Rattus norvegicus [6]): 20%
Activity (Rattus norvegicus [2]): 71%
Activity (Rattus norvegicus [7]): 60%
Activity (Rattus norvegicus [8]): 50%
